Assay [1] has as its system MDA-MB-231. The assay is described as follows: cells. The class given is functional. Conditions: Homo sapiens, MDA-MB-231, 72 h.
The target of assay [2] is Histone deacetylase. The assay is described as follows: Inhibition of HDAC in human HeLa cell nuclear extracts using Ac-Arg-Gly-Lys(Ac)-AMC substrate by fluorimetry. The class given is protein assay.
Assay [3] deals with HepG2. The assay is described as follows: cells. In kind it is functional. Conditions: Homo sapiens, HepG2, 72 h.
Assay [4] concerns A549. The assay is described as follows: cells. The class given is functional. The following applies: Homo sapiens, A549, 72 h.
In assay [5] the target is Histone deacetylase (Homo sapiens) (UniProt Q13547+O15379+Q9UBN7+Q92769+Q9UQL6+Q8WUI4+Q9BY41+Q96DB2+P56524+Q9UKV0+Q969S8). The assay is described as follows: Inhibition of HDAC in human MDA-MB-231 cells assessed as stimulation of histone H3 acetylation at 5 uM incubated for 24 hrs by Western blot. The class given is cell-based. Put shortly: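 MDA-MB-231 cells in 35-mm dishes, dosed 24 h at graded concentrations, then trypsinized and PBS-washed. Lysed in RIPA (50 mM Tris-HCl pH 7.5, protease and phosphatase inhibitors) for 30 min at 4 °C, then cleared at 12,000g. Lysate, 60 μg protein by BCA, run on SDS-PAGE and PVDF. Blotted with anti-acetyl-histone H3 and HRP anti-rabbit, read by ECL.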
A general note: A western blot detects proteins with antibodies after separation by electrophoresis.

Assay [6] has as its system SW-620. The assay is described as follows: cells. In kind it is functional. The following applies: Homo sapiens, SW-620, 72 h.
Assay [7] concerns K562. The assay is described as follows: cells. In kind it is functional. The following applies: Homo sapiens, K562, 72 h.
For assay [8], the system named is COLO 205. The assay is described as follows: cells. In kind it is functional. Conditions: Homo sapiens, COLO 205, 72 h.
Assay [9] relates to PC-3. The assay is described as follows: cells. In kind it is functional. Conditions: Homo sapiens, PC-3, 72 h.
Assay [10] deals with OVCAR-3. The assay is described as follows: cells. The class given is functional. The following applies: Homo sapiens, OVCAR-3, 72 h.

Active and inactive are the calls of the source. The rule behind the calls is not given here.

Broadly, the GI50 is the concentration at which growth is held to half of that of the control. Read a low GI50 as greater sensitivity of the cells. The IC50 is the concentration that gives 50% inhibition. High values mean weaker potency in that assay, low ones greater potency in that assay. In the case of `CC(C)C(c1nc2ccccc2o1)n1cc(/C=C/C(=O)NO)nn1` (racemic), the values for the GI50 in assay [1], in [3] and in assay [4] were 170 nM, 1000 nM and 400 nM, respectively. Also, the IC50 in assay [2] turned out to be 23 nM. For the same molecule, the “histone H3 acetylation activity (active/not active)” value in [5] was “Active”.

Take `O=C(O)CCC(c1nc2ccccc2o1)n1cc(/C=C/C(=O)NO)nn1` (racemic): the concentration for 50% growth inhibition (GI50) in assay [1], in assay [3] and in assay [4] was above 20000 nM each time. This molecule gave an IC50 in [2] of 333 nM.

`O=C(/C=C/c1cn(Cc2nc3ccccc3[nH]2)nn1)NO`: the IC50 in assay [2] turned out to be 178 nM. The 50% growth inhibitory concentration (GI50) in assay [3] and in [4] was above 20000 nM each time.

As for `CC(C)CC(c1nc2ccccc2o1)n1cc(/C=C/C(=O)NO)nn1` (racemic), the GI50 was determined as 280 nM in assay [1], 2200 nM in [3] and 660 nM in assay [4]. The concentration for half-maximal inhibition (IC50) in assay [2] worked out at 19 nM.

With `CC(c1nc2ccccc2o1)n1cc(/C=C/C(=O)NO)nn1` (racemic), the GI50 in assay [1] worked out at 1200 nM; in assay [3], 2900 nM; in assay [4], 2400 nM. Besides, the IC50 in assay [2] came out at 86 nM.

`O=C(/C=C/c1cn(C(Cc2ccccc2)c2nc3ccccc3o2)nn1)NO` (racemic): the GI50 was determined as 5500 nM in assay [1], 5900 nM in assay [3] and 4400 nM in assay [4]. Moreover, the IC50 in [2] is recorded as 219 nM.

`O=C(/C=C/c1cn(Cc2nc3ccccc3o2)nn1)NO`: the concentration for 50% growth inhibition (GI50) in assay [6] was determined as 1200 nM; in assay [1] it was 1400 nM; in [7] it was 720 nM; in [3], 6100 nM; in assay [4], 4700 nM; in assay [8], 1100 nM. Also, the GI50 in assay [9] was 1600 nM; in assay [10], 1900 nM. The molecule further yielded a half-maximal inhibitory concentration (IC50) in assay [2] of 105 nM. Also, the “histone H3 acetylation activity (active/not active)” value in assay [5] is “Active”.

Values taken from ChEMBL document CHEMBL2034936, “Discovery and extensive in vitro evaluations of NK-HDAC-1: a chiral histone deacetylase inhibitor as a promising lead” (J Med Chem, 2012).
